Compounds with a hit are over-represented: about 1.8% of the library has one in this group of screens.
Tn7 DDE FP – DD(E)-Tn7 binding inhibition, primary FP screen. P02675. FP displacement of FITC-Tn7 peptide from fibrin DD(E); 0% = median of compound wells per plate. inhibition, % at 8.3 µM. 370,000 tested, 0.13% active;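 active = inhibition above the mean of compounds falling within the control limits plus 3 SD of them, cut at about 14% in these data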;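 note: 0% = plate median of compound wells and 100% = 10 µM Aha-Tn7 peptide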
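system = human fibrin DD(E) protein | quantity = DD(E) 2 µM final | medium = Tris/NaCl/CaCl2 buffer, pH 7.8 | also added = labelled Tn7 tracer, 0.1 µM | compound dosing = single point at 8.3 µM | timing = compound with protein 10 min, then 3 h after probe, room temperature | signal = FP measurement | benchmarks = Aha-Tn7 high control | repeats = one replicate per compound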
mABHD4 FP – inhibitors of mouse ABHD4 | Q8VD66 | purified mABHD4, FP-Rh probe fluorescence polarization | inhibition, % at 8.92 µM | 370,000 tested, 0.54% active | AID 720543;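 active = inhibition exceeding the mean over every tested compound plus 3 SD, cut at about 30% in these data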;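 note: 0% = plate median of compound wells and 100% = S159A mutant with DMSO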
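Assay system: Wild-type mouse ABHD4 protein | Medium: HEPES pH 7.0 buffer, 150 mM NaCl, 0.01% Pluronic F-127 | Incubation: Enzyme–compound pre-incubation 45 min, then probe 60 min, both 25 °C | Technique: Fluorescence polarization with parallel and perpendicular emission, 525/598 nm | Evaluation: % inhibition of FP-Rh probe binding versus controls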
SIAE primary – human SIAE inhibition, primary screen; Q9HAT2; SIAE FP-Rh probe binding, fluorescence polarization; inhibition, % at 9.66 µM; 370,000 tested, 0.69% active;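 active = inhibition above a cutoff: mean of compounds within the control limits plus 3 SD of those, cut at about 17% in these data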;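 note: 0% = plate median of compound wells and 100% = probe without SIAE protein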
Tn6 DDE FP – disrupts Tn6 cyclic peptide binding to fibrin D-Dimer-E complex. P02675. Fibrin DD(E) TRITC-Tn6 fluorescence polarization displacement. inhibition, % at 8.3 µM. 370,000 tested, 0.21% active. AID 720509;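 active = inhibition above a per-campaign cutoff: mean of compounds within control limits plus 3 SD, cut at about 15% in these data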;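 note: 0% = median of all compound wells on the plate and 100% = blocking peptide control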
TCR CD3 inh – human TCR-CD3 binding inhibition | inhibition, % at 9.4 µM | 360,000 tested, 0.37% active | TAMRA-labeled TCR probe fluorescence, biochemical; in the data active = inhibition above about 19%;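 note: recombinant mutant TCR 2C K166C tagged with TAMRA read by polarization; 0% = receptor in buffer alone and 100% = receptor with positive control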
HTRA1 inhibitor – HTRA1 (human) protease inhibition. Q92743. recombinant HTRA1, FP-rhodamine activity-based probe, fluorescence polarization. inhibition, % at 5.96 µM. 340,000 tested, 0.5% active. AID 504803; in the data active = inhibition above about 36%;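 note: 0% = enzyme with DMSO and 100% = wells lacking enzyme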
Target sequence (Q92743 whole entry, looked up): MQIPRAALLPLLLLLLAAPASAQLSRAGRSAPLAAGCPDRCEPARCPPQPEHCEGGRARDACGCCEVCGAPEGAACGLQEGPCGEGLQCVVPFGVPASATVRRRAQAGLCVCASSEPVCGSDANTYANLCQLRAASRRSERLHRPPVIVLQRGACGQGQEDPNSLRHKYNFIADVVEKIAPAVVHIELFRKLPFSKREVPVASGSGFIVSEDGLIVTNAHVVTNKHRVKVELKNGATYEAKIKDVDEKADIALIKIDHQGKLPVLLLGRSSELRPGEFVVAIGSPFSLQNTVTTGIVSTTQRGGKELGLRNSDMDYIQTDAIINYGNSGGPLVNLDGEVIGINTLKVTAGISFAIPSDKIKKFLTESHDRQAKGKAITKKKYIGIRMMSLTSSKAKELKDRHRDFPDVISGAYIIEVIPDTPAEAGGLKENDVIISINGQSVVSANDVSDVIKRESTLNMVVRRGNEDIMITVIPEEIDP
ABHD4 confirm – confirmation of mouse ABHD4 inhibitors. shares compounds with mABHD4 FP. purified mABHD4, FP-Rh probe fluorescence polarization. inhibition, % at 8.92 µM. 1,800 tested, 55% active. AID 720658;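 active = mean inhibition across replicates above the hit cutoff set in the primary screen, cut at about 30% in these data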;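 note: 0% = wild-type ABHD4 with DMSO and 100% = catalytically dead S159A mutant with DMSO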
Numbers without * were called inactive; nt = no result given.

SMILES	Tn7 DDE FP	mABHD4 FP	SIAE primary	Tn6 DDE FP	TCR CD3 inh	HTRA1 inhibitor	ABHD4 confirm
CCOC(=O)C1=CCN(S(=O)(=O)c2ccc(Br)cc2)C1c1cccc(Br)c1 (stereo not drawn)	8	-5	4	-2	-5	nt	nt
CCC(C)Sc1cc(-c2nc3ccccn3c2NC2CCCCC2)ccc1OC (stereo not drawn)	5	47*	10	-2	6	-21	45*
COc1ccccc1NC(=O)CN(C)S(=O)(=O)c1ccc(F)cc1	-2	-4	-4	6	1	3	nt
Cc1nn(CCC(=O)NNC(=O)Nc2ccccc2F)c(C)c1[N+](=O)[O-]	5	2	-7	1	nt	nt	nt
CC1CCC/C(=N/Nc2nc3ccccc3s2)C1 (stereo not drawn)	-6	38*	11	-5	3	13	6
COC(=O)c1cc2c(c3c4ccccc4n(S(=O)(=O)c4ccccc4)c13)C(=O)N(Cc1ccc(N(C)C)cc1)C2	0	-6	10	10	3	nt	nt
NNc1nc2ccc(F)cc2s1	0	42*	11	6	7	30	26
CN(C)CCOC(=O)COc1ccc(Cl)cc1	-1	62*	4	1	5	8	-4
C(=N\Nc1nc2ccccc2s1)/c1ccccn1	1	37*	1	-1	-2	nt	40*
Cc1cc(NS(=O)(=O)c2ccc(NC(=O)Cc3ccc(Cl)c(F)c3)cc2)no1	6	-4	-1	-6	nt	nt	nt
CCCn1cc(SCC(=O)NCc2ccco2)c2ccccc21	-3	-7	1	1	1	9	nt
CC(C)=C1C(=O)NN(c2ccc(C)c(Cl)c2)C1=O	-1	37*	12	4	4	34	21
CCOc1ccc(-n2c(SCC(=O)NN=Cc3ccc(C(=O)O)cc3)nnc2-c2cccnc2)cc1	-6	-4	-5	-3	nt	nt	nt
OC(CCN1CC2CCC(CC2)C1)(Cc1ccccc1)c1ccco1 (stereo not drawn)	1	37*	14	-6	3	3	18
COc1ccc2c(c1)CN1CN(CC(C)C)S(=O)(=O)CC21 (stereo not drawn)	-1	-6	-3	-2	nt	nt	nt
NNc1nc2sc3c(c2c(=O)[nH]1)CCc1ccccc1-3	-8	58*	13	-8	8	23	12
COc1ccc(-c2nc(C(=O)O)cs2)cc1OC	1	-1	2	0	6	4	nt
COc1ccccc1CNc1nc(NCCOc2ccccc2Cl)c2sccc2n1	2	31*	10	-5	0	nt	69*
Cc1ccccc1NC(=O)Cc1nc(COC(=O)c2cc([N+](=O)[O-])ccc2NCCO)cs1	-11	40*	-6	-1	-10	-17	19
Cc1ccc(CN2CCN(/N=C/c3ccc(O)c(O)c3)CC2)cc1	-2	31*	10	-1	6	32	54*
Cc1cccc(-n2ccc(=O)c(C(=O)Nc3ccc(S(=O)(=O)Nc4nccs4)cc3)n2)c1	6	6	-27	-3	2	-6	nt
Cc1cc(C)nc(OC(C(=O)O)C(OCCc2ccccc2)(c2ccc(F)cc2)c2ccc(F)cc2)n1 (stereo not drawn)	4	40*	0	1	-4	-10	43*
O=C(NCCc1c[nH]c2ccccc12)OCc1cn(-c2ccc(Cl)cc2)nn1	0	-10	0	-5	nt	nt	nt
O=C1c2ccccc2C(=O)c2c1ccc(C(=O)N1CCCCC1)c2NCCO	-1	7	-5	10	-1	3	nt
O=C(Nc1nc(Cc2ccccc2)c(-c2ccccc2)n1Cc1ccccc1)c1ccccc1	7	2	-5	4	nt	nt	nt
COc1ccc(NC(=O)C(c2cc3c(cc2[N+](=O)[O-])OCO3)N2CCN(C=O)CC2)cc1 (stereo not drawn)	0	31*	9	1	2	5	0

Compound activity as filed in PubChem.
